From ChEMBL document CHEMBL3286382, “Synthesis and biological evaluation of imidazo[1,2-a]pyrimidines and imidazo[1,2-a]pyridines as new inhibitors of the Wnt/β-catenin signaling” (Eur J Med Chem, 2014)
Calls of active or inactive are those of the source. No cut-off for these calls is given here.

What was measured:
[1] = tested on: HT-29; experiment: Inhibition of Wnt signaling in human HT29 cells assessed as inhibition of beta-catenin-mediated Tcf/Lef transcriptional activity after 24 hrs by dual luciferase reporter gene assay relative to control; type: cell-based; details: HT-29, 24 h
[2] = tested on: HT-29; experiment: Antiproliferative activity against human HT-29 cells after 72 hrs by MTT assay; type: functional; details: HT-29, 72 h
Summary of the method: (§1)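 Cells grown in DMEM with 10% FBS, penicillin G, streptomycin and L-glutamine, seeded 7 x 10^3 per well, left 24 h, then exposed to scalar concentrations in complete medium for 72 h at 37 °C, 5% CO2. Viability read by MTT; IC50 taken as the concentration giving 50% inhibition of proliferation.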

[3] = tested on: A549; experiment: Antiproliferative activity against human A549 cells after 72 hrs by MTT assay; type: functional; details: A549, 72 h; summary of the method: as §1
[4] = tested on: LoVo; experiment: Antiproliferative activity against human LoVo cells after 72 hrs by MTT assay; type: functional; summary of the method: as §1
[5] = tested on: HepG2; experiment: Antiproliferative activity against human HepG2 cells after 72 hrs by MTT assay; type: functional; details: HepG2, 72 h; summary of the method: as §1
[6] = Antiproliferative activity against human fibroblasts after 72 hrs by MTT assay; type: cell-based, Fibroblast
[7] = tested on: HT-29; experiment: Inhibition of Wnt signaling in human HT29 cells assessed as inhibition of beta-catenin-mediated Tcf/Lef transcriptional activity at 25 uM after 24 hrs by dual luciferase reporter gene assay relative to control; type: cell-based
Summary of the method: (§2)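 HT-29 cells (1.4 x 10^4) were co-transfected with 1 µg BAT-LUX, which carries 7 TCF sites and the siamois promoter driving firefly luciferase, plus 1 µg Renilla vector. Cells were then treated at 37 °C for 24 h, with or without the GSK-3β inhibitor LiCl. Dual-Glo readout; values are the mean firefly/Renilla ratio.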

[8] = tested on: HT-29; experiment: Inhibition of Wnt signaling in human HT29 cells assessed as inhibition of beta-catenin-mediated Tcf/Lef transcriptional activity at 25 uM after 24 hrs by dual luciferase reporter gene assay relative to control in presence of GSK-3beta inhibitor LiCl; type: cell-based; summary of the method: as §2
[9] = tested on: HT-29; experiment: Inhibition of Wnt/beta-catenin signaling in human HT29 cells assessed as […] in axin2 mRNA expression at 25 uM after 24 hrs by quantitative real-time PCR assay; type: cell-based
Summary of the method: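 Total RNA was extracted with TRIzol from HT-29 cells treated for 24 h. Transcripts were measured by real-time RT-PCR with GUS as the reference gene, and expression was expressed relative to untreated cells.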

[10] = tested on: HT-29; experiment: Inhibition of Wnt signaling in human HT29 cells assessed as beta-catenin dephosphorylation at S33/37/T41 residues at 25 uM after 24 hrs by Western blot analysis; type: cell-based
Summary of the method: (§3)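 After 24 h exposure, HT-29 cells were washed in cold PBS, lysed on ice for 30 min and cleared at 15 000 g, 4 °C. 10 µg protein was run on 12% SDS-PAGE and transferred to PVDF. Blots were probed with specific primary antibodies, then peroxidase-labelled secondaries, and developed by ECL. β-actin re-probing served as the loading control.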

[11] = tested on: HT-29; experiment: Inhibition of Wnt/beta-catenin signaling in human HT29 cells assessed as GSK3-beta dephosphorylation at Ser21/Ser9 residues at 25 uM after 24 hrs by Western blot analysis; type: cell-based; summary of the method: as §3
[12] = tested on: HT-29; experiment: Inhibition of Wnt/beta-catenin signaling in human HT29 cells assessed as […] protein level at 25 uM after 24 hrs by Western blot analysis; type: cell-based; summary of the method: as §3
[13] = tested on: HT-29; experiment: Inhibition of Wnt signaling in human HT29 cells assessed as increase in cytoplasmic beta-catenin at 25 uM after 24 hrs by fluorescence microscopy; type: cell-based
Summary of the method: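 Cells were fixed in cold 4% formaldehyde for 15 min and stained with anti-β-catenin (mouse, 1:50), then an Alexa-conjugated secondary, with DAPI counterstain. Images were taken on a video-confocal microscope with a 60x objective.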

SMILES | IC50 [1] [µM] | GI50 [2] [µM] | GI50 [3] [µM] | GI50 [4] [µM] | GI50 [5] [µM] | GI50 at 72 h [6] [µM] | inhibition [7] | inhibition [8] | inhibition [9] | inhibition [10] | inhibition [11] | inhibition [12] | inhibition [13]
Cc1ccn2cc(-c3ccc([N+](=O)[O-])cc3)nc2c1 | 23.1 | > 100 | 62.4 | – | – | – | – | – | – | – | – | – | –
Cc1ccc2nc(-c3ccc(N(Cc4ccccc4)Cc4ccccc4)cc3)cn2c1 | 19.5 | 37.6 | 60 | – | – | – | – | – | – | – | – | – | –
COc1cc(OC)n2cc(-c3ccc(NCc4ccccc4)cc3)nc2n1 | 34.6 | > 100 | > 100 | > 100 | > 100 | – | – | – | – | – | – | – | –
Cc1cc(OCc2ccccc2)n2cc(-c3ccc([N+](=O)[O-])cc3)nc2n1 | 16.1 | > 100 | 71 | 74.9 | > 100 | – | – | – | – | – | – | – | –
COc1cc(OC)n2cc(-c3ccc(N(Cc4ccccc4)Cc4ccccc4)cc3)nc2n1 | 67 | > 100 | 7 | 61.9 | > 100 | – | – | – | – | – | – | – | –
Cc1ccn2cc(-c3ccc(N)cc3)nc2c1 | 42.2 | 93.6 | > 100 | – | – | – | – | – | – | – | – | – | –
Cc1ccn2cc(-c3ccc(NCc4ccccc4)cc3)nc2c1 | 17.8 | 17.5 | – | – | – | > 100 | – | – | – | – | – | – | –
CC(=O)Nc1cc(OCc2ccccc2)nc(SCc2ccccc2)n1 | 46.2 | 65.8 | 35.2 | 40 | 42.9 | – | – | – | – | – | – | – | –
COc1cc(OC)n2cc(-c3ccc([N+](=O)[O-])cc3)nc2n1 | 57.8 | > 100 | 36.6 | 70.6 | 35.9 | – | – | – | – | – | – | – | –
CC(=O)Nc1cc(=O)n(CC(C)C)c(SCc2ccccc2)n1 | 43 | 68.4 | 46.4 | 58.5 | 67.6 | – | – | – | – | – | – | – | –
Cc1ccc2nc(-c3ccc(NC(=O)c4ccccc4C(=O)O)cc3)cn2c1 | 9.7 | > 100 | > 100 | 90.7 | > 100 | – | Active | Active | Active | Active | inactive | Active | Active
O=C1[C@H](Cc2ccc(O)cc2)N2C(=O)CCN(C(=O)NCc3ccccc3)[C@H]2CN1Cc1cccc2ccccc12 | 18.7 | 17.2 | 6.1 | 15.6 | 12.7 | – | Active | Active | Active | – | – | – | –
CC(C)COc1cc(N)nc(SCc2ccccc2)n1 | 72.2 | 40 | 18.7 | 54.5 | 60.8 | – | – | – | – | – | – | – | –
